{
  "source": "ChEMBL document CHEMBL4422635",
  "about": "“Structure-Based Discovery of a Subtype-Selective Inhibitor Targeting a Transient Receptor Potential Vanilloid Channel” (J Med Chem, 2019)",
  "key": {"[1]": {"system": "T1, Transient receptor potential cation channel subfamily V member 2 (Mus musculus), Q9WTR1 [Q525E]", "T1 sequence (whole entry)": "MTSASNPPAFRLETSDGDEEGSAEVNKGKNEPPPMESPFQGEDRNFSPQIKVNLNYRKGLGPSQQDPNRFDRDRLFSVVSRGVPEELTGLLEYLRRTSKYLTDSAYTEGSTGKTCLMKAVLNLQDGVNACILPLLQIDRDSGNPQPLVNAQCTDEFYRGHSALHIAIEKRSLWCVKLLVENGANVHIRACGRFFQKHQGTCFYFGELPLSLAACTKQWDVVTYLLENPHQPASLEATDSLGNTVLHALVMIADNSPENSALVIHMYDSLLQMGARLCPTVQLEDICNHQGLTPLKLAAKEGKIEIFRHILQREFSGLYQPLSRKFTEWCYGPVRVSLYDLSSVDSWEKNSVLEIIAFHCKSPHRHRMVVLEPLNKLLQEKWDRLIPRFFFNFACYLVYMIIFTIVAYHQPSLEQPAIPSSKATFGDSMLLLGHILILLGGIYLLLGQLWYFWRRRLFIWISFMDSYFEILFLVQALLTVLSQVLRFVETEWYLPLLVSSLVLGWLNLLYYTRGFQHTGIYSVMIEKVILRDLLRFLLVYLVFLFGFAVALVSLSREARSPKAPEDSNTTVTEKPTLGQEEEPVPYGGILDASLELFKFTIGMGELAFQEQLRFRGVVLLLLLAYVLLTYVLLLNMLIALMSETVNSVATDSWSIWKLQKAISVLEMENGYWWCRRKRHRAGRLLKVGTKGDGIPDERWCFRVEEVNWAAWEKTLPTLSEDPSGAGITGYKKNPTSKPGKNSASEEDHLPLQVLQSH", "assay": "Antagonist activity at mouse TRPV2 Q525E mutant expressed in HEK293T cells assessed as inhibition of 2-APB evoked currents at -60 mV holding potential by whole-cell patch clamp assay", "assay_type": "cell-based", "method_in_brief": "(§1)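 Whole-cell voltage clamp of transiently transfected HEK293T cells co-expressing GFP, recorded 36-96 h post-transfection. Hold -60 mV; pipettes 3-7 MΩ. Bath 165 mM NaCl, 10 mM HEPES pH 7.3; pipette 140 mM KCl, 10 mM HEPES pH 7.3. Room temperature (~25 °C). IC50 from Hill fits of I/I0, the current ratio after vs before inhibitor; mean ± SEM.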"}, "Homo sapiens": {"organism": "Homo sapiens", "assay": "Inhibition of LPA-induced TRPV2/LPAR1 mediated cell migration in human PC3M cells at 20 uM after 24 hrs by transwell migration assay", "assay_type": "cell-based"}, "Mus musculus": {"system": "Mus musculus", "assay": "Antagonist activity at mouse TRPV2/LPAR1 expressed in LPA-stimulated HEK293T cells assessed as inhibition of 2-APB evoked currents at 10 uM dosed 3 mins after LPA stimulation by whole-cell patch clamp assay", "method_in_brief": "as §1"}},
  "note": "Active and inactive are the calls of the source. The calls are words filed in the database; no cut-off is given here.",
  "data": [
    {"smiles": "CCCN(C)c1cc(C(F)(F)F)nc(SCCC(=O)NCc2ccco2)n1", "values": [
      {"measurement": "inhibition", "setting": "[1]", "value": "inactive"},
      {"measurement": "inhibition", "setting": "Homo sapiens", "value": "Active"},
      {"measurement": "inhibition", "setting": "Mus musculus", "value": "Active"}
    ]}
  ]
}
